From ChEMBL document CHEMBL3272299, “Antineoplastic agents. 1. N-Protected vinyl, 1,2-dihaloethyl, and cyanomethyl esters of phenylalanine” (J Med Chem, 1977)
The source made the active and inactive calls. The calls are words filed in the database; no cut-off is given here.

Key:
[1] = test system: Ehrlich; experiment: Antitumor activity against mouse EAC allografted in CF1 mouse assessed as inhibition of tumor growth at 33 mg/kg/day measured on day 7; type: functional; details: 168 h
[2] = Acute toxicity in CF1 mouse; type: organism-based; details: in vivo
[3] = test system: Ehrlich; experiment: Antitumor activity against mouse EAC allografted in CF1 mouse assessed as host survival at 33 mg/kg/day measured on day 7; type: functional, organism-based
[4] = test system: Ehrlich; experiment: Antitumor activity against mouse EAC allografted in CF1 mouse assessed as tumor volume at 33 mg/kg/day measured on day 7; type: functional
[5] = Chemical stability of the compound by TLC analysis; type: physicochemical
[6] = Chemical stability of the compound assessed as optical rotation; type: physicochemical
[7] = test system: P388; experiment: Antitumor activity against mouse P388 cells allografted in DBA/2 mouse assessed as host survival at 20 mg/kg, ip qd; type: functional; details: route intraperitoneal
Summary of the method: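 P388 leukaemia cells were implanted on day 0 in male DBA/2 mice (20 g). Compound was dosed ip at 20 mg/kg/day. T/C survival values were calculated according to the NIH protocol. 5-Fluorouracil served as the internal standard.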

[8] = test system: P388; experiment: Antitumor activity against mouse P388 cells allografted in DBA/2 mouse assessed as tumor growth inhibition at 20 mg/kg, ip qd relative to control; type: functional; details: route intraperitoneal
[9] = test system: W256; experiment: Antitumor activity against rat Walker 256 cells allografted in Sprague-Dawley rat assessed as tumor growth inhibition at 2.5 mg/kg, ip qd relative to control; type: functional; details: route intraperitoneal
[10] = test system: W256; experiment: Antitumor activity against rat Walker 256 cells allografted in Sprague-Dawley rat assessed as host survival days at 2.5 mg/kg, ip qd; type: functional; details: route intraperitoneal
Summary of the method: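 Walker 256 ascites cells were implanted ip into male Sprague-Dawley rats (75 ± 10 g). Compound in 0.05% Tween-water was given ip at 2.5 mg/kg/day, and the day of death was recorded. T/C was calculated from the mean survival time per group according to the NIH protocol. Melphalan served as the internal standard.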

| SMILES | inhibition in vivo at 33 mg/kg/day [1] [%] | LD50 [2] [µmol/kg] | Survival [3] | Activity [4] [mL] | Stability [5] | Stability [6] | Survival [7] [days] | T/C [8] | T/C [9] | Survival [10] [days] |
| --- | --- | --- | --- | --- | --- | --- | --- | --- | --- | --- |
| O=C(N[C@@H](Cc1ccccc1)C(=O)N[C@@H](Cc1ccccc1)C(=O)OC(Br)CBr)OCc1ccccc1 (stereo partly specified) | 92 | 780 | Active | 0.2 |  |  |  |  |  |  |
| C=CCOC(=O)[C@H](Cc1ccccc1)NC(=O)OCc1ccccc1 | 24 |  | Active | 2.6 | Stable | Stable |  |  |  |  |
| O=C(N[C@@H](Cc1ccccc1)C(=O)O)OCc1ccccc1 | 75 | 840 | Active | 0.6 |  |  |  |  |  |  |
| C=COC[C@H](Cc1ccccc1)NC(=O)OCc1ccccc1 | 47 |  |  | 1.4 | Stable | Stable |  |  |  |  |
| C#CCN[C@@H](Cc1ccccc1)C(=O)OCC | 16 |  | Active | 3.7 |  |  |  |  |  |  |
| C=CCOC(=O)C(Cc1ccccc1)NC(=O)OCc1ccccc1 (racemic) | 71 |  | Active | 0.6 | Stable | Stable |  |  |  |  |
| Sc1ncnc2nc[nH]c12 [MERCAPTOPURINE ANHYDROUS] | 99.6 |  | Active | 0.7 |  |  | 12 | 148 |  |  |
| C=COC(=O)[C@H](Cc1ccccc1)NC(=O)[C@H](Cc1ccccc1)NC(=O)OCc1ccccc1 | 43 |  |  | 2.1 | Stable | Stable |  |  |  |  |
| Cc1ccc(S(=O)(=O)N[C@@H](Cc2ccccc2)C(=O)C(=O)CCl)cc1 | 100 | 210 |  | 0.01 |  |  |  |  |  |  |
| O=C(N[C@@H](Cc1ccccc1)C(=O)OC(Cl)CCl)OCc1ccccc1 (stereo partly specified) | 93 | 1260 | Active | 0.8 |  |  |  |  |  |  |
| CCOC(=O)[C@H](Cc1ccccc1)NC(=O)OCc1ccccc1 | 57 | 1530 | Active | 1.5 |  |  |  |  |  |  |
| O=C(N[C@H](CO)Cc1ccccc1)OCc1ccccc1 | 55 |  | Active | 1.3 |  |  |  |  |  |  |
| C#CCOC(=O)[C@H](Cc1ccccc1)NC(=O)OCc1ccccc1 | 54 |  |  | 3.3 |  |  |  |  |  |  |
| N[C@@H](Cc1ccc(N(CCCl)CCCl)cc1)C(=O)O [MELPHALAN] | 99 |  | Active | 0.1 |  |  |  |  | 305 | 23 |
| O=C(N[C@H](Cc1ccccc1)C(=O)O)OCc1ccccc1 | 0 |  | Active | 4.3 |  |  |  |  |  |  |
| N#CCOC(=O)[C@H](Cc1ccccc1)NC(=O)/C=C/c1ccccc1 | 27 |  | Active | 2.8 | Stable | Stable |  |  |  |  |
| N#CCOC(=O)[C@H](Cc1ccccc1)NC(=O)OCc1ccccc1 | 99.9 | 440 | Active | 0.2 | Stable | Stable | 6.6 | 82 | 113 | 8.5 |
| N#CCOC(=O)[C@H](Cc1ccccc1)NC(=O)c1ccccc1 | 47 | 360 |  | 1.8 | Stable | Stable |  |  |  |  |
| C=COC(=O)[C@H](Cc1ccccc1)NC(=O)OCc1ccccc1 | 99.9 | > 6150 | Active | 0.1 | Stable | Stable | 8.1 | 100 | 226 | 18.1 |
| O=C(N[C@@H](Cc1ccccc1)C(=O)O)c1ccccc1 | 73 |  | Active | 1.3 |  |  |  |  |  |  |
